# rRNA inh HTS – inhibits bacterial ribosomal RNA function over humanized ribosomes; E. coli WT GFP vs humanized-ribosome RFP mutants, fluorescence, 24 h; hits give low values; DMSO median 0, no signal -100; GFP signal change (wild-type ribosome), % (no concentration beside the values); 350,000 tested, 1.6% active; AID 720706;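 active means significant combined selectivity score with lowered wild-type GFP, culture density cut under 30%, mutant RFP and density less affected; inactive means any of these conditions unmet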
# Vif inh – blocks HIV Vif function. AID 602346. inhibition, % at 7.49 µM. HEK293T cells, Vif self-association by quenched fluorescence, imaging, 24 h. 340,000 tested, 0.35% active; in the data active means inhibition above about 50%, passing the limit was not always enough; inconclusive means no clear call, values can overlap the other calls; inactive means below about 31%
# HIV Env fusion – blocks HIV Env-driven cell-cell fusion. 360,000 tested, 1.1% active. inhibition, % at 12.3 µM. AID 651610. HeLa-JRFL Env/CEM21 cell fusion, luciferase;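 active means mean replicate inhibition score of at least 50 and every replicate individually at or above 50; inconclusive means only one of the two criteria met; inactive means mean below 50 and not all replicates reaching 50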;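 further: 0% = plate neutral controls and 100% = maraviroc near 300 nM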
# miR-122 sensor – miR-122 inhibition in Huh7 cells; 340,000 tested, 0.3% active; Huh7 miR-122 Renilla luciferase sensor, 48 h; neutral wells = 0, positive control = 100; activation (reporter increase), % at 12.5 µM;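 active means mean replicate activation score at least 90 and every replicate individually at or above 90; inconclusive means only one of the two criteria met; inactive means neither criterion met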;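 further: higher luciferase means less miR-122 activity so hits act as miR-122 inhibitors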
# S100A4 MyoIIA – S100A4-myosin IIA interaction inhibition | AID 652163 | S100A4/TAMRA-MyoIIA peptide fluorescence polarization | 360,000 tested, 0.14% active | inhibition, % at 10.7 µM;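 active means mean inhibition of at least 70% across replicates, with every replicate also reaching that level; inconclusive means mean inhibition reaches 70% but some replicates fall short; inactive means mean inhibition below 70%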
# Target sequence (P26447 whole entry, looked up): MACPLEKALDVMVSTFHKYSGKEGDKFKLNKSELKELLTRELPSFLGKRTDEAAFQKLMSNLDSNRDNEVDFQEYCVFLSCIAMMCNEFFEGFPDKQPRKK
#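 Test system – S100A4 monomer (human) · Compound – single-point compound testing · Schedule – 5 min incubation before reading · Probe or stimulus – TAMRA-labelled myosin IIA heavy-chain peptide probe, 5 nM · Benchmarks – neutral control DMSO, positive control TFP · Medium – Calcium-containing HEPES buffer, pH 7.2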
# FN deposition inh – fibronectin deposition inhibition; AH1F fibroblasts, Alexa488-fibronectin deposition fluorescence, overnight; inhibition, % at 12.6 µM; 350,000 tested, 0.086% active; AID 743247;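 active means mean inhibition across replicates of 30% or more, regardless of how many single replicates reach that level; inconclusive means mean under 30% yet at least half of replicates reach 30%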;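 further: positive control wells lacked labelled fibronectin entirely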
#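 Material – AH1F fibroblast monolayer, labelled fibronectin deposition · Reagent – labelled fibronectin 24 nM · Timing – 1 h adhesion, overnight exposure · Measured by – fluorescence at 485 nm excitation, 525 nm emission · Read-out – inhibition of fibronectin deposition signal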
# * marks the source's active call; other numbers are inactive results; ? = inconclusive; · = no result given; + = active, no number; [ ] = another dose, or the depositor's remark. Rows were chosen to be rich in hits. Some 2.6% of all compounds tested hit in one or more screens of this group.
SMILES,rRNA inh HTS,Vif inh,HIV Env fusion,miR-122 sensor,S100A4 MyoIIA,FN deposition inh
COc1cccc(-c2ccc([C@@H]3[C@H](CO)N4C(=O)CN(C(=O)C5CCCC5)C[C@@H]34)cc2)c1,-0.5,·,-6.1[16.7 µM],·,-5.4,5.4
CCCCSc1nc(N)c(C#N)c(-c2cccs2)c1C#N,-31.4*,-8.4,·,-9.8,-1.8,·
COc1ccc(Cl)cc1C(=O)NNC(=O)c1cccc(S(=O)(=O)N(C)C)c1,·,·,-15.3,·,·,30.7*
O=C(NCc1ccccc1)N1CCN(c2ccccc2F)CC1,·,-3.6,·,-7.6,·,·
CS(=O)(=O)N[C@H]1C[C@@H]2O[C@H](CO)CC[C@@H]2O[C@@H]1CCc1ccc(-c2ccccc2F)cc1,·,·,·,·,8.6,·
COc1ccc2c3c(n(C)c2c1)[C@H](CO)N(C(=O)C1CCCCC1)CC31CCN(C(=O)Nc2cccc(F)c2)CC1,-2.6,·,·,·,·,·
C[C@@H]1CCCCO[C@H](CN(C)C(=O)Nc2cccc3ccccc23)[C@H](C)CN([C@@H](C)CO)C(=O)c2cc(NS(=O)(=O)c3ccc(Cl)cc3)ccc2O1,7.3,·,-10.6[16.7 µM],-8.8[16.7 µM],5.2,5.7
O=C(OC(C(=O)Nc1ccc(Cl)cc1C(F)(F)F)c1ccccc1)c1c(Cl)cccc1Cl (stereo not given),1.1,1.0,73.3*,·,5.9,-5.2
CN(C)c1ccc(CNC(=O)C2(C)Cc3c(-c4ccc(N(C)C)cc4)ccnc3O2)cc1 (stereo not given),-11.3,0.7,-21.7,·,0.3,2.9
FC(F)(F)c1cc(CCN2CCNC[C@@H]2CC2CCCCC2)cc(C(F)(F)F)c1,-53.5,-0.4,85.4*,-37.7,8.3,-4.2
O=[N+]([O-])c1cc(-c2nnc(N3CCOCC3)c3ccccc23)ccc1N1CCOCC1,-35.3*,-1.8,13.6,·,-4.7,-1.5
CCOc1ccc(C(=O)C2CCN(CC(=O)Nc3ccccc3N3CCOCC3)CC2)cc1,·,·,69.7*,-5.0,·,·
c1ccc(OCc2nn3c(C4CCCCC4)nnc3s2)cc1,·,3.7,63.2*,2.8,·,-2.4
COc1ccc(Nc2ccc(C(F)(F)F)cc2[N+](=O)[O-])cn1,3.4,0.3,59.3*,·,-2.7,·
O=C(Nc1ccccc1F)Nc1ccccc1N1CCCCC1,-31.2*,5.6,31.3,2.9,-5.6,-4.3
NC(=O)c1sc2nc3c(c(-c4cccs4)c2c1N)CCCCC3,·,-33.0,126.3*,14.8,·,9.0
Nc1ncnc2c1ncn2[C@@H]1O[C@H](CO)C[C@H]1O,·,55.6*,12.0,-2.0,1.9,3.4
O=C1C=CC(=O)N1c1ccccn1,3.2,-0.4,-22.6,-2.4,7.1,·
C[C@@H]1CN([C@@H](C)CO)C(=O)c2cc(NC(=O)CCCCCC(=O)Nc3ccccc3N)ccc2O[C@H]1CN(C)S(C)(=O)=O,3.1,·,·,·,-3.3,·
CCCOc1ccccc1C1NC(=O)NC(C)=C1C(=O)OCc1ccccc1 (stereo not given),·,-6.4,·,-11.8,·,·
C[C@@H]1CN([C@@H](C)CO)C(=O)c2cc(NC(=O)c3ccncc3)ccc2O[C@@H](C)CCCCO[C@H]1CN(C)Cc1ccc(C(=O)O)cc1,1.2,·,5.6[16.7 µM],10.0[16.7 µM],1.8,·
COc1ccc(OC)c(/C=C/c2nc3ccccc3[nH]c2=O)c1,5.8,+,-3.3,1.0,-2.8,6.5
COc1ccc(NC(=S)N2CCC(C(=O)c3ccc(Cl)cc3)CC2)cc1,4.4,15.5,7.1,0.3,-0.1,-5.6
Cc1ccnc(Nc2nc(-c3sc(C)nc3C)cs2)c1,-34.5*,-1.3,14.8,-15.3,0.2,5.8
CCCC(=O)Nc1ccc2c(c1)OC[C@H](C)N(C(=O)CN(C)C)C[C@H](C)[C@H](OC)CN(C)C2=O,5.4,·,?,·,-4.0,0.8
SMILES,rRNA inh HTS,Vif inh,HIV Env fusion,miR-122 sensor,S100A4 MyoIIA,FN deposition inh
Cc1cc(/C=C(\C#N)C(=O)NCCc2c[nH]c3ccccc23)c(C)n1C,-38.5*,-1.9,13.9,·,0.0,-5.9
COc1ccc(C(=O)Nc2nc3cc4c(cc3s2)OCCO4)c(OC)c1,7.1,78.5*,-104.5,·,-2.7,3.2
C[C@H]1CN(C)C(=O)c2cc(N)ccc2O[C@@H]1CN(C)S(C)(=O)=O,-1.9,·,·,·,·,-0.7
Cc1noc(C)c1NC(=O)N(C)C[C@H]1Oc2ccc(NS(=O)(=O)c3cccs3)cc2C(=O)N([C@@H](C)CO)C[C@H]1C,2.6,·,·,3.3[16.7 µM],0.5,·
OC(c1ccccc1)(c1ccccc1)C1CCN(CCCOc2cc(F)cc(F)c2)CC1,5.2,·,23.6,·,10.8,-1.5
Cn1c(N)c(C(C[N+](=O)[O-])c2ccccc2Cl)c(=O)n(C)c1=O (stereo not given),·,7.9,-7.9,-5.3,-4.7,-0.4
COCCNC(=S)Nc1ccc(Cl)c(Cl)c1,5.3,19.6,-8.2,·,-0.6,7.6
O=C(Nc1cc(C(F)(F)F)ccc1N1CCCCC1)c1cccc([N+](=O)[O-])c1,·,-11.3,98.0*,1.8,·,·
CCCNC(=O)N1CC2(C1)[C@H](c1ccccc1)[C@H](CO)N2CC1CCCC1,-6.3,·,·,·,13.4,·
CNC(=O)CCc1nc(-c2ccc(C(C)(C)C)cc2)no1,·,-3.4,·,3.6,·,·
Cc1nc(S/C(=C/c2ccc(-c3cc(Cl)ccc3C)o2)C(=O)O)n[nH]1,-5.5,51.9*,-1.3,·,-8.2,8.0
COc1ccc2c3c(n(C)c2c1)[C@H](CO)N(C(=O)CN1CCOCC1)CC31CCN(C(=O)C2CC2)CC1,-1.2,·,·,·,·,·
C[C@@H]1CCCCO[C@@H](CN(C)C(=O)c2ccccc2)[C@H](C)CN([C@@H](C)CO)C(=O)c2cc(NS(=O)(=O)c3ccccc3)ccc2O1,-11.2,·,7.5[16.7 µM],-13.5[16.7 µM],-0.5,-5.0
CC(=O)c1ccc(-n2c(CCC(=O)O)ccc2-c2cccs2)cc1,3.7,2.9,·,-1.5,-24.0,·
COc1ccc(S(=O)(=O)Nc2ccc3c(c2)C(=O)N([C@@H](C)CO)C[C@@H](C)[C@@H](CN(C)S(C)(=O)=O)OCCCC[C@@H](C)O3)cc1,-6.0,·,-1.9[16.7 µM],3.6[16.7 µM],-5.4,·
Cc1noc(C)c1S(=O)(=O)N(C)C[C@H]1OCCCC[C@H](C)Oc2ccc(NC(=O)NC3CCCCC3)cc2C(=O)N([C@H](C)CO)C[C@H]1C,0.2,·,·,·,·,·
CC(C)NC(=O)N(C)C[C@H]1Oc2ccc(NS(=O)(=O)c3ccc(F)cc3)cc2C(=O)N([C@H](C)CO)C[C@H]1C,2.0,·,·,6.4[16.7 µM],1.6,0.1
COc1ccc(S(=O)(=O)NNC(=O)C(=O)NNc2ccccn2)cc1,-30.7*,-3.7,-9.9,-2.6,3.4,0.3
CCc1ccc(C(=O)CSc2nc(C)cc(=O)[nH]2)cc1,-27.3*,-2.1,-5.1,·,0.6,1.8
Cc1ccccc1-c1ccc([C@H]2[C@@H](CO)N3CCCCN(S(=O)(=O)c4cn(C)cn4)C[C@H]23)cc1,-1.7,·,·,-6.4[16.7 µM],-6.2,·

# Source: PubChem BioAssay
